Where “and” joins values, the source holds several entries; their conditions need not be identical. Equal entries are not always repeated. One block for each compound: values may come before it.
How the values were obtained:
[1] = target: T1, Neuropeptide Y receptor type 5 (Homo sapiens, UniProt Q15761); experiment: (§1) In vitro binding affinity against human neuropeptide Y5 receptor
T1 sequence (Q15761 whole entry): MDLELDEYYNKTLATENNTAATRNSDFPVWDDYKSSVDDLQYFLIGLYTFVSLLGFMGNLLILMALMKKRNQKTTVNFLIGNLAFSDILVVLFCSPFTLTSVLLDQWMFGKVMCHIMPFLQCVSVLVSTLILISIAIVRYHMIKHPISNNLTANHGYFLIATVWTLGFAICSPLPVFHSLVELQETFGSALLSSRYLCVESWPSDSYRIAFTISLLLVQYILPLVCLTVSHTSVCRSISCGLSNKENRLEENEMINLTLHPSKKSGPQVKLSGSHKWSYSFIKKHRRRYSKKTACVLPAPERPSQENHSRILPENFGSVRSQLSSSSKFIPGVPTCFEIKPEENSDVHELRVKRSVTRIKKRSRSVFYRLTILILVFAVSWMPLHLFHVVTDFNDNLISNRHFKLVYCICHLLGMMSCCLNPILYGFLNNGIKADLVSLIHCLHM

[2] = (§2) Concentration (30 mg/kg, p.o.) in rat hypothalamus after 2 hours; format: ADME, organism-based; conditions: hypothalamus, po
How it was run: (§3)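 Male rats (RA238), fasted overnight, given 30 mg/kg by oral gavage (5 mL/kg) in 20% Cremophore EL/water (w/w). Plasma and hypothalamus were sampled at 2 and 6 h post-dose and levels measured by LC-MS. Values are the mean of 3-6 animals per time point, as µg/mL plasma and µg/g hypothalamus.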

[3] = (§4) Concentration (30 mg/kg, p.o.) in rat hypothalamus after 6 hours; format: ADME, organism-based; conditions: hypothalamus, po; how it was run: as §3
[4] = (§5) Concentration (30 mg/kg, p.o.) in rat plasma after 6 hours; format: ADME, organism-based; conditions: plasma, po; how it was run: as §3
[5] = Concentration (30 mg/kg, p.o.) in rat plasma after 2 hours; format: ADME, organism-based; conditions: plasma, po; how it was run: as §3
[6] = target: T1, Neuropeptide Y receptor type 5; experiment: as §1; remark: listed apart in the source
How it was run: (§6)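 Reported as IC50 (nM), each value the mean of three separate experiments.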

[7] = target: T1, Neuropeptide Y receptor type 5; experiment: In vitro binding affinity against human neuropeptide Y5 receptor measured as Ca+ response; how it was run: as §6
[8] = target: T2, Neuropeptide Y receptor type 5 (Rattus norvegicus, UniProt Q63634); experiment: In vitro binding affinity against rat neuropeptide Y5 receptor; how it was run: as §6
T2 sequence (Q63634 whole entry): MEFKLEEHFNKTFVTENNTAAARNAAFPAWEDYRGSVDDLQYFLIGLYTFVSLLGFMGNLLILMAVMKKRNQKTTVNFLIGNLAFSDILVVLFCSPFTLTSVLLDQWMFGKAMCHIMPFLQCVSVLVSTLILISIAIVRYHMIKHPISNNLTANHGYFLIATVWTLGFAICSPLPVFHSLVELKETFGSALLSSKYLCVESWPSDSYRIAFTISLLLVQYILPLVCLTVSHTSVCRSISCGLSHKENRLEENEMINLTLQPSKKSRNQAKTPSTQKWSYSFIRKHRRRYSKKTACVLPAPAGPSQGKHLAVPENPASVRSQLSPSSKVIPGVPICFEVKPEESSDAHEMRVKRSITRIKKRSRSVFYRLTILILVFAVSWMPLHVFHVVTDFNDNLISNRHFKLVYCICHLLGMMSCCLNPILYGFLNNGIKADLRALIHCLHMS

Rattus norvegicus [9] = experiment: as §2; format: ADME, organism-based; conditions: in vivo, po, 2 h; how it was run: as §3
Rattus norvegicus [10] = experiment: as §4; format: ADME, organism-based; conditions: in vivo, po, 6 h; how it was run: as §3
Rattus norvegicus [11] = experiment: as §5; format: ADME, organism-based; conditions: in vivo, po, 6 h; how it was run: as §3

concentration at 2 h [2]: 2440 ng/g
concentration at 6 h [3]: 1080 ng/g
concentration at 6 h [4]: 390 ng/mL
concentration at 2 h [5]: 970 ng/mL
IC50 [6]: 5 nM
Structure (SMILES): O=C([C@H]1CCCO1)N1CCC(CNc2nc3c(s2)CCOc2ccc(F)cc2-3)CC1

IC50 [1]: 2 nM
Structure (SMILES): COCCNCC(=O)N1CCC(CNc2nc3c(s2)CCCc2ccc(F)cc2-3)CC1

IC50 [1]: 3 nM
Structure (SMILES): CN(CC(=O)N1CCC(CNc2nc3c(s2)CCCc2ccc(F)cc2-3)CC1)CC1CC1

IC50 [1]: 6 nM
Structure (SMILES): O=C(CNCC1CC1)N1CCC(CNc2nc3c(s2)CCCc2ccc(F)cc2-3)CC1

concentration at 2 h [2]: 1460 ng/g
concentration at 6 h [3]: 400 ng/g
concentration at 6 h [4]: 260 ng/mL
IC50 [1]: 5 nM
IC50 [7]: 40 nM
IC50 [8]: 2.9 nM
concentration at 2 h [5]: 870 ng/mL
Structure (SMILES): Cc1ccc2c(c1)-c1nc(NCC3CCN(C(=O)[C@H]4CCCO4)CC3)sc1CCO2

IC50 [6]: 71 nM
Structure (SMILES): O=C(CN1CCCCC1)N1CCC(CNc2nc3c(s2)CCOc2ccc(F)cc2-3)CC1

IC50 [6]: 22 nM
Structure (SMILES): COCCC(=O)N1CCC(CNc2nc3c(s2)CCOc2ccc(F)cc2-3)CC1

Concentration (Rattus norvegicus [9]): 0.86 µg/g and 2.44 µg/g
concentration at 6 h [3]: 670 ng/g
Concentration (Rattus norvegicus [10]): 0.67 µg/g
concentration at 6 h [4]: 220 ng/mL
Concentration (Rattus norvegicus [11]): 220 ng/mL
IC50 [1]: 2 nM
Structure (SMILES): O=C([C@H]1CCCO1)N1CCC(CNc2nc3c(s2)CCCc2ccc(F)cc2-3)CC1

concentration at 2 h [2]: 5480 ng/g
concentration at 6 h [3]: 640 ng/g
concentration at 6 h [4]: 140 ng/mL
concentration at 2 h [5]: 930 ng/mL
IC50 [6]: 19 nM
Structure (SMILES): O=C([C@@H]1CCCO1)N1CCC(CNc2nc3c(s2)CCOc2ccc(F)cc2-3)CC1

IC50 [1]: 2 nM
Structure (SMILES): COCC(=O)N1CCC(CNc2nc3c(s2)CCCc2ccc(F)cc2-3)CC1

IC50 [1]: 2 nM
Structure (SMILES): COCCC(=O)N1CCC(CNc2nc3c(s2)CCCc2ccc(F)cc2-3)CC1

concentration at 2 h [2]: 2420 ng/g
concentration at 6 h [3]: 880 ng/g
concentration at 6 h [4]: 330 ng/mL
IC50 [1]: 5 nM
IC50 [7]: 61 nM
concentration at 2 h [5]: 840 ng/mL
Structure (SMILES): Cc1ccc2c(c1)-c1nc(NCC3CCN(C(=O)C(C)C)CC3)sc1CCO2

IC50 [1]: 7 nM
Structure (SMILES): CCCCC(=O)N1CCC(CNc2nc3c(s2)CCOc2ccc(C)cc2-3)CC1

IC50 [1]: 4 nM
Structure (SMILES): CN(C)CC(=O)N1CCC(CNc2nc3c(s2)CCCc2ccc(F)cc2-3)CC1

IC50 [6]: 18 nM
Structure (SMILES): CN(CC(=O)N1CCC(CNc2nc3c(s2)CCOc2ccc(F)cc2-3)CC1)CC1CC1

IC50 [6]: 41 nM
Structure (SMILES): O=C(CN1CCOCC1)N1CCC(CNc2nc3c(s2)CCOc2ccc(F)cc2-3)CC1

IC50 [1]: 6 nM
Structure (SMILES): O=C(CNCC1CCCO1)N1CCC(CNc2nc3c(s2)CCCc2ccc(F)cc2-3)CC1 (configuration not stated)

Further lines, the compound ahead of its results:

Structure (SMILES): Cc1ccc2c(c1)-c1nc(NCC3CCN(C(=O)c4ccccn4)CC3)sc1CCO2
IC50 [1]: 25 nM

Structure (SMILES): O=C1CC[C@H](C(=O)N2CCC(CNc3nc4c(s3)CCCc3ccc(F)cc3-4)CC2)O1
IC50 [1]: 4 nM

Structure (SMILES): O=C(CC1CC1)N[C@H]1CC[C@H](CNc2nc3c(s2)CCCc2ccc(F)cc2-3)CC1
IC50 [1]: 6 nM

Structure (SMILES): CN(C)C(=O)CCCCNc1nc2c(s1)CCCc1ccc(F)cc1-2
IC50 [1]: 25 nM

Structure (SMILES): O=C(CN1CCCCC1)N[C@H]1CC[C@H](CNc2nc3c(s2)CCCc2ccc(F)cc2-3)CC1
IC50 [1]: 29 nM

Structure (SMILES): Fc1ccc(-c2csc(Nc3ccccc3)n2)cc1
IC50 [1]: 1600 nM

Structure (SMILES): CN(C)S(=O)(=O)NC[C@H]1CC[C@H](Nc2nc3c(s2)-c2ccccc2Sc2ccccc2-3)CC1
IC50 [1]: 15 nM

Structure (SMILES): CN(C)CCCC(=O)N[C@H]1CC[C@H](CNc2nc3c(s2)CCCc2ccc(F)cc2-3)CC1
IC50 [1]: 290 nM

Structure (SMILES): CC(C)N1CCN(CC(=O)N[C@H]2CC[C@H](CNc3nc4c(s3)CCCc3ccc(F)cc3-4)CC2)CC1
IC50 [1]: 210 nM

Structure (SMILES): CC(C)C(=O)N1CCC(CNc2nc3c(s2)CCOc2cc(F)c(Cl)cc2-3)CC1
IC50 [1]: 13 nM

Structure (SMILES): CC(=O)NC1CCN(CC(=O)Nc2nc3c(s2)CCCc2ccc(F)cc2-3)CC1
IC50 [1]: 78 nM

Structure (SMILES): CCCN(C)CC(=O)N[C@H]1CC[C@H](CNc2nc3c(s2)CCCc2ccc(F)cc2-3)CC1
IC50 [1]: 6 nM

Structure (SMILES): CC(C)C(=O)N1CCC(CNc2nc3c(s2)CCOc2cc(F)c(F)cc2-3)CC1
IC50 [1]: 40 nM

Structure (SMILES): CCCCC(=O)N[C@H]1CC[C@H](CNc2nc3c(s2)CCCc2ccc(F)cc2-3)CC1
IC50 [1]: 6 nM

Structure (SMILES): CN1CCN(CC(=O)N2CCC(CNc3nc4c(s3)CCCc3ccc(F)cc3-4)CC2)CC1
IC50 [1]: 24 nM

Structure (SMILES): O=C(CCN1CCCCC1)N[C@H]1CC[C@H](CNc2nc3c(s2)CCCc2ccc(F)cc2-3)CC1
IC50 [1]: 150 nM
